Results as given in ChEMBL document CHEMBL1142845, “Synthesis, stability, and implications of phosphothioate agonists of sphingosine-1-phosphate receptors” (Bioorg Med Chem Lett, 2005).
“And” between values parts separate entries of the source, which are not always exact repeats. Equal entries are not always repeated.

Test: Effective concentration required for [35S]GTP-gamma-S binding towards Sphingosine 1-phosphate receptor G-protein complex expressed in HEK293T cells
Assay type: functional, cell-based, Homo sapiens
Conditions: hek-293t
How it was run: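 Agonist-stimulated [35S]GTPγS binding was measured on individual S1P receptor–G-protein complexes overexpressed in HEK293T cells. EC50 values were taken from ligand-dependent binding, and efficacy was expressed as a percentage of the S1P maximal effect at each receptor.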

| Compound | EC50 |
| --- | --- |
| CCCCCCCCc1ccc(NC(=O)[C@@H](N)[C@@H](C)O)cc1 | 1700 nM and 490 nM |
| CCCCCCCCc1ccc(NC(=O)[C@@H](N)[C@@H](C)OP(=O)(O)O)cc1 | 20 nM |
| CCCCCCCCc1ccc(CC[C@@H](N)CO)cc1 | 910 nM and 2800 nM and 8700 nM |
